{
  "source": "ChEMBL document CHEMBL1133172",
  "about": "“Discovery of orally active nonpeptide vitronectin receptor antagonists based on a 2-benzazepine Gly-Asp mimetic” (J Med Chem, 2000)",
  "key": {"[1]": {"target": "Integrin alpha-IIb/beta-3 (Homo sapiens, UniProt P05106+P08514)", "sequence (P05106 27-788 limits assumed)": "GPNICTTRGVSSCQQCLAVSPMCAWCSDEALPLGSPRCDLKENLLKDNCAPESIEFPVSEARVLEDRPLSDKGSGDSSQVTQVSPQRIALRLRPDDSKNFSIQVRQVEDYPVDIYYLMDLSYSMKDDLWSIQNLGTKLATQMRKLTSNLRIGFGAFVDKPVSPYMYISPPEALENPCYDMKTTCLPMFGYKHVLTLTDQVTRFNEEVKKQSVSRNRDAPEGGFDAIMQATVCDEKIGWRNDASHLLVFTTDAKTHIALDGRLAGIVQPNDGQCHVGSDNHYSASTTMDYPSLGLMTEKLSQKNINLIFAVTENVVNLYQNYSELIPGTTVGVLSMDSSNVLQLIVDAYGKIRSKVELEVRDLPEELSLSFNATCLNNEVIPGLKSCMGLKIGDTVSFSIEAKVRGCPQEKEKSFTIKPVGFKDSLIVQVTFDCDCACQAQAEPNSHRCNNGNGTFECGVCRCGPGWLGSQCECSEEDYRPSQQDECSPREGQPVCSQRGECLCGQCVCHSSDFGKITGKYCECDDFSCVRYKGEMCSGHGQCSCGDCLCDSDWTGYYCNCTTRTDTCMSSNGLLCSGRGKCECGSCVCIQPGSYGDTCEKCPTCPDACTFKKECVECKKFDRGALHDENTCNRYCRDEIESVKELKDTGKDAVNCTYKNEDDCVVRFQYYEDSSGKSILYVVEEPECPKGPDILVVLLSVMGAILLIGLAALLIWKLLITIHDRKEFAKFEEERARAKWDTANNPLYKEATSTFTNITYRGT", "sequence (P08514 32-887 limits assumed)": "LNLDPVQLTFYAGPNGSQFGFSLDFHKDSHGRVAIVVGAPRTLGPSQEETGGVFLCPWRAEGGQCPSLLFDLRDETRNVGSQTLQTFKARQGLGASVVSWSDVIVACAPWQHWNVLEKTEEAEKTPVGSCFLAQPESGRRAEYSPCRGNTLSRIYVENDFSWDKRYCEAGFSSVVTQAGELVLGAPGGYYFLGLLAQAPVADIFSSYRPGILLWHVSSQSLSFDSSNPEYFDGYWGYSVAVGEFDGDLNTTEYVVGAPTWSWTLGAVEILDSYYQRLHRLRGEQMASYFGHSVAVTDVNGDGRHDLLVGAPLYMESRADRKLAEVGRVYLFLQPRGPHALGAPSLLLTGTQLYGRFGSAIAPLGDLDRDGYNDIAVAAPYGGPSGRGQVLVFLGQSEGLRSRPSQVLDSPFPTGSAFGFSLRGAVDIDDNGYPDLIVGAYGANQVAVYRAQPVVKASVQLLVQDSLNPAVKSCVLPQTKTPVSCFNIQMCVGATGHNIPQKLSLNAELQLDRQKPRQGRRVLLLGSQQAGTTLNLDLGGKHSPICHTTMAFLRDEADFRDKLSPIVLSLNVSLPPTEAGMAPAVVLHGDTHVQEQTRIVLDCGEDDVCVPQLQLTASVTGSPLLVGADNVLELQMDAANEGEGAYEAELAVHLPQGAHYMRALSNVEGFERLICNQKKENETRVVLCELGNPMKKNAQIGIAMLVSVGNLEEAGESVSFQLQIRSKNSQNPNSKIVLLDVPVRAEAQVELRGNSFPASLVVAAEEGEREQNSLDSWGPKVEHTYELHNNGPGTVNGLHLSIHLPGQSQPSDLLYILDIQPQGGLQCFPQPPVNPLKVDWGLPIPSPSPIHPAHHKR", "sequence (P08514 891-1039 limits assumed)": "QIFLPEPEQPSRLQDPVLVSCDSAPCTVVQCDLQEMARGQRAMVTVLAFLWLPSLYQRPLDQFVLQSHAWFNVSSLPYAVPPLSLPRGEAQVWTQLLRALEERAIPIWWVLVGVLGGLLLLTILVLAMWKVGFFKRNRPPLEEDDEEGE", "assay": "Binding affinity for alpha IIb beta-3 integrin", "type": "protein-complex assay", "summary_of_the_method": "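Human αIIbβ3 competition binding, 3H-SK&F 107260 as the displaced radioligand; Ki averaged over two to three separate experiments.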"}, "[2]": {"assay": "Plasma clearance in rat", "type": "ADME, organism-based", "summary_of_the_method": "(§1)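 Rats; plasma concentration–time data of test compound from two to three separate animals, analysed noncompartmentally for half-life and clearance.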"}, "[3]": {"assay": "Oral bioavailability in rat", "type": "ADME, organism-based", "conditions": "in vivo", "summary_of_the_method": "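Rat iv and po dosing; plasma concentration–time data from two to three animals; oral bioavailability calculated from dose-normalized iv and po AUC values.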"}, "[4]": {"assay": "Half life period in rat", "type": "ADME, organism-based", "conditions": "in vivo", "summary_of_the_method": "as §1"}, "Integrin alpha-V/beta-3 [5]": {"target": "T1, Integrin alpha-V/beta-3 (Homo sapiens, UniProt P05106+P06756)", "T1 sequence (P05106 27-788 limits assumed)": "as the sequence (P05106 27-788 limits assumed) above", "T1 sequence (P06756 31-889 limits assumed)": "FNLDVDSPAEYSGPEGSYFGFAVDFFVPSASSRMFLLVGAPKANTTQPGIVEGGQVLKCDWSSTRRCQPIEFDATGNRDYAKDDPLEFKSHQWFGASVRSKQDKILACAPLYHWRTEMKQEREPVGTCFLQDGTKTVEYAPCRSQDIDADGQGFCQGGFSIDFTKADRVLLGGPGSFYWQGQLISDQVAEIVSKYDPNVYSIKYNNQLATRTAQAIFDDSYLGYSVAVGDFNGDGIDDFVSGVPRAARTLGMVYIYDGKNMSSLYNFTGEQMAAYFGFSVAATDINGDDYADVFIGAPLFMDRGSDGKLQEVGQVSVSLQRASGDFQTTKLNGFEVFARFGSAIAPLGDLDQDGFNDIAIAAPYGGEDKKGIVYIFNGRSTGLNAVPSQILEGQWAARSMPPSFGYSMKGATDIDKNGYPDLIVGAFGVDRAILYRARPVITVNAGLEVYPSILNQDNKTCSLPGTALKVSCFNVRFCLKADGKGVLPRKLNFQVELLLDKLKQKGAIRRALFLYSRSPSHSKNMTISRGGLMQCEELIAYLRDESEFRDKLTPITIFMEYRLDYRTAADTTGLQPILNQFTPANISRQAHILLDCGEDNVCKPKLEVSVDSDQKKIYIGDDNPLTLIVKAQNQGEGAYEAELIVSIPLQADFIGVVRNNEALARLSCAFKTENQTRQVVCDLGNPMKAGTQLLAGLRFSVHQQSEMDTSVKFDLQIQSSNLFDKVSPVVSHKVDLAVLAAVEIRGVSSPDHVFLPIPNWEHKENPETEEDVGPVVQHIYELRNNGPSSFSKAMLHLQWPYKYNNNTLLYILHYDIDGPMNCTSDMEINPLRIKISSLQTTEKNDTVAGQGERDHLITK", "T1 sequence (P06756 891-1048 limits assumed)": "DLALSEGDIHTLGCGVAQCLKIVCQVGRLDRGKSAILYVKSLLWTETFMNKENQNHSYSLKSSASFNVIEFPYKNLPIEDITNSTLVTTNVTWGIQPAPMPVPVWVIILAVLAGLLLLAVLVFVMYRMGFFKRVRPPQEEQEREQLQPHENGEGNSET", "assay": "Binding affinity for Vitronectin receptor (alpha V beta 3)", "type": "protein-complex assay", "summary_of_the_method": "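Competition binding to human αvβ3 with displacement of 3H-SK&F 107260; Ki from the mean of two to three separate experiments.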"}, "Integrin alpha-V/beta-3 [6]": {"target": "T1, Integrin alpha-V/beta-3", "assay": "HEK cell adhesion mediated by alpha v beta 3 integrin", "type": "functional, cell-based, HEK293", "summary_of_the_method": "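HEK 293 cells transfected with human αvβ3; inhibition of their adhesion to purified human vitronectin measured. IC50 as the mean of two experiments run in triplicate, with an internal standard.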"}},
  "data": [
    {"smiles": "CNc1cccc(CCOc2ccc3c(c2)CN(CC(F)(F)F)C(=O)[C@H](CC(=O)O)C3)n1", "values": [
      {"measurement": "Ki", "setting": "[1]", "value": 3800, "unit": "nM"},
      {"measurement": "clearance", "setting": "[2]", "value": 25, "unit": "mL/min/kg"},
      {"measurement": "bioavailability", "setting": "[3]", "value": 72, "unit": "%"},
      {"measurement": "half-life", "setting": "[4]", "value": 53, "unit": "min"},
      {"measurement": "Ki", "setting": "Integrin alpha-V/beta-3 [5]", "value": 1.2, "unit": "nM"},
      {"measurement": "IC50", "setting": "Integrin alpha-V/beta-3 [6]", "value": 3, "unit": "nM"}
    ]},
    {"smiles": "O=C(O)C[C@@H]1Cc2ccc(OCCCNc3ccccn3)cc2CN(CC(F)(F)F)C1=O", "values": [
      {"measurement": "Ki", "setting": "[1]", "value": 3300, "unit": "nM"},
      {"measurement": "clearance", "setting": "[2]", "value": 16, "unit": "mL/min/kg"},
      {"measurement": "bioavailability", "setting": "[3]", "value": 34, "unit": "%"},
      {"measurement": "half-life", "setting": "[4]", "value": 360, "unit": "min"},
      {"measurement": "Ki", "setting": "Integrin alpha-V/beta-3 [5]", "value": 0.9, "unit": "nM"},
      {"measurement": "IC50", "setting": "Integrin alpha-V/beta-3 [6]", "value": 12, "unit": "nM"}
    ]},
    {"smiles": "O=C(O)C[C@H]1Cc2ccc(OCCCNc3ccccn3)cc2CN(CC(F)(F)F)C1=O", "values": [
      {"measurement": "clearance", "setting": "[2]", "value": 60, "unit": "mL/min/kg"},
      {"measurement": "bioavailability", "setting": "[3]", "value": 4, "unit": "%"},
      {"measurement": "half-life", "setting": "[4]", "value": 19, "unit": "min"},
      {"measurement": "Ki", "setting": "Integrin alpha-V/beta-3 [5]", "value": 20, "unit": "nM"},
      {"measurement": "IC50", "setting": "Integrin alpha-V/beta-3 [6]", "value": 390, "unit": "nM"}
    ]},
    {"smiles": "CN1Cc2cc(OCCCNc3ccccn3)ccc2CC(CC(=O)O)C1=O", "note": "(stereo unspecified)", "values": [
      {"measurement": "Ki", "setting": "[1]", "value": 30000, "unit": "nM"},
      {"measurement": "clearance", "setting": "[2]", "value": 50, "unit": "mL/min/kg"},
      {"measurement": "bioavailability", "setting": "[3]", "value": 9, "unit": "%"},
      {"measurement": "half-life", "setting": "[4]", "value": 16, "unit": "min"},
      {"measurement": "Ki", "setting": "Integrin alpha-V/beta-3 [5]", "value": 1.9, "unit": "nM"},
      {"measurement": "IC50", "setting": "Integrin alpha-V/beta-3 [6]", "value": 75, "unit": "nM"}
    ]},
    {"smiles": "O=C(O)CC1Cc2ccc(OCCCNc3ccccn3)cc2CN(CC(F)(F)F)C1=O", "note": "(stereo unspecified)", "values": [
      {"measurement": "Ki", "setting": "[1]", "value": 9000, "unit": "nM"},
      {"measurement": "clearance", "setting": "[2]", "value": 63, "unit": "mL/min/kg"},
      {"measurement": "bioavailability", "setting": "[3]", "value": 19, "unit": "%"},
      {"measurement": "half-life", "setting": "[4]", "value": 25, "unit": "min"},
      {"measurement": "Ki", "setting": "Integrin alpha-V/beta-3 [5]", "value": 1.3, "unit": "nM"},
      {"measurement": "IC50", "setting": "Integrin alpha-V/beta-3 [6]", "value": 53, "unit": "nM"}
    ]},
    {"smiles": "O=C(O)C[C@@H]1Cc2ccc(OCCCNc3ccccn3)cc2Cc2ccccc21", "values": [
      {"measurement": "clearance", "setting": "[2]", "value": 4, "unit": "mL/min/kg"},
      {"measurement": "half-life", "setting": "[4]", "value": 192, "unit": "min"}
    ]}
  ]
}
